Among the data in ChEMBL document CHEMBL1147526, “Sulfonyl-phenyl-ureido benzamidines; a novel structural class of potent antimalarial agents” (Bioorg Med Chem Lett, 2004) are IC50 values, retold here.

Each structure is given as a SMILES string. A value given as a limit tells only on which side of the number the result lay.

The test has as its system Plasmodium falciparum. As to the kind of experiment: In vitro antimalarial activity against Plasmodium falciparum Dd2. The format is functional, organism-based. The method, boiled down: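 P. falciparum Dd2 grown in RPMI 1640 with 10% heat-treated human serum and 3 mg/l gentamycin, 0.3% parasitaemia, 2.5% haematocrit; compounds 0.3 to 100 μM. After 48 h, [8-³H]hypoxanthine added and incubated a further 18 h. Cells filtered, washed, and incorporated radioactivity counted by scintillation to give IC50.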
As a reminder, the IC50 is the point on the concentration scale where inhibition reaches its midpoint. Read a high IC50 as a need for much substance. For `CCCCNS(=O)(=O)c1ccc(NC(=O)Nc2cccc(C(=N)N)c2)cc1`, half-maximal inhibition (IC50) was put at 3900 nM.

The compound `N=C(N)c1ccc(NC(=O)Nc2cccc(S(=O)(=O)NCc3ccccc3)c2)cc1` yielded a concentration for half-maximal inhibition (IC50) of 410 nM. This IC50 is about 9.5-fold lower than that of the compound before.

`N=C(N)c1cccc(NC(=O)Nc2ccc(S(=O)(=O)Nc3ccccc3)cc2)c1` displayed a half-maximal inhibitory concentration (IC50) of 9000 nM.

As for `N=C(N)c1cccc(NC(=O)Nc2ccc(S(=O)(=O)NCc3c(F)ccc(F)c3F)cc2)c1`, the half-inhibitory concentration (IC50) worked out at 17 nM.

Compound `N=C(N)c1ccc(NC(=O)Nc2cccc(S(=O)(=O)NCc3c(F)ccc(F)c3F)c2)cc1` gave an IC50 of 190 nM.

`N=C(N)c1ccc(NC(=O)Nc2ccc(S(=O)(=O)NCc3c(F)ccc(F)c3F)cc2)cc1` yielded a concentration for half-maximal inhibition (IC50) of 210 nM.

Take `N=C(N)c1cccc(NC(=O)Nc2ccc(S(=O)(=O)Nc3ccc4ccccc4c3)cc2)c1`: half-maximal inhibition (IC50) was put at 8200 nM. This IC50 is about 39-fold higher than that of the compound before.

For `N=C(N)c1cccc(NC(=O)Nc2ccc(S(N)(=O)=O)cc2)c1`, the IC50 is over 4900 nM.

`N=C(N)c1cccc(NC(=O)Nc2ccc(S(=O)(=O)NCc3ccc(F)c(F)c3)cc2)c1` registered an IC50 of 1110 nM.

On to `CNS(=O)(=O)c1ccc(NC(=O)Nc2cccc(C(=N)N)c2)cc1`, for which the IC50 was 3000 nM. This IC50 lies about 2.7-fold higher than the previous one.

The compound `N=C(N)c1cccc(NC(=O)Nc2cccc(S(=O)(=O)NCc3ccccc3)c2)c1` came in with an IC50 of 6200 nM.

As to `N=C(N)c1cccc(NC(=O)Nc2ccc(S(=O)(=O)NCc3ccccc3F)cc2)c1`, the half-maximal inhibitory concentration (IC50) worked out at 620 nM.

For `N=C(N)c1cccc(NC(=O)Nc2ccc(S(=O)(=O)N3CCc4ccccc4C3)cc2)c1`, the concentration for half-maximal inhibition (IC50) turned out to be 610 nM. This IC50 and that of the compound before are within 1.5-fold of each other.

In the case of `N=C(N)c1ccc(NC(=O)Nc2ccc(S(=O)(=O)NCc3ccccc3)cc2)cc1`, it took 400 nM to reach half-maximal inhibition (IC50). Compared with the last compound, the IC50 is about 1.5-fold lower.

Turning to `N=C(N)c1cccc(NC(=O)Nc2cccc(S(=O)(=O)NCc3ccc(S(N)(=O)=O)cc3)c2)c1`, the half-inhibitory concentration (IC50) was determined as 980 nM.

Compound `N=C(N)c1cccc(NC(=O)Nc2ccc(S(=O)(=O)NCc3ccccc3)cc2)c1` showed an IC50 of 450 nM.

The compound `N=C(N)c1cccc(NC(=O)Nc2ccc(S(=O)(=O)NCc3ccc(F)cc3F)cc2)c1` gave a concentration for half-maximal inhibition (IC50) of 1110 nM.

Regarding `N=C(N)c1ccc(NC(=O)Nc2ccc(S(=O)(=O)NCc3ccc(S(N)(=O)=O)cc3)cc2)cc1`, the IC50 came to 90 nM. This IC50 lies about 12-fold lower than the previous one.

For `N=C(N)c1cccc(NC(=O)Nc2cccc(S(=O)(=O)NCc3c(F)ccc(F)c3F)c2)c1`, the midpoint of inhibition, the IC50, lay at 250 nM.

Regarding `N=C(N)c1cccc(NC(=O)Nc2ccc(S(=O)(=O)NCc3cc(F)c(F)cc3F)cc2)c1`, the IC50 was 1800 nM.

`N=C(N)c1cccc(NC(=O)Nc2ccc(S(=O)(=O)NCCN3CCOCC3)cc2)c1` registered an IC50 of over 2500 nM.

As to `N=C(N)c1cccc(NC(=O)Nc2ccc(S(=O)(=O)NCc3ccc(S(N)(=O)=O)cc3)cc2)c1`, the IC50 amounted to 7 nM.

In turn, `N=C(N)c1ccc(NC(=O)Nc2cccc(S(=O)(=O)NCc3ccc(S(N)(=O)=O)cc3)c2)cc1` showed an IC50 of over 2500 nM.

In turn, `N=C(N)c1cccc(NC(=O)Nc2ccc(S(=O)(=O)NCc3cccc(F)c3)cc2)c1` registered a half-maximal inhibitory concentration (IC50) of 500 nM.

Take `N=C(N)c1cccc(NC(=O)Nc2ccc(S(=O)(=O)NCCO)cc2)c1`: the IC50 came to 890 nM.

Take `N=C(N)c1cccc(NC(=O)Nc2ccc(S(=O)(=O)NCc3ccc(F)cc3)cc2)c1`: the IC50 was 320 nM.

As to `N=C(N)c1cccc(NC(=O)Nc2ccc(S(=O)(=O)Nc3cccc4ccccc34)cc2)c1`, the IC50 stood at 17000 nM.

In turn, `N=C(N)c1cccc(NC(=O)Nc2cccc(C(=N)N)c2)c1` [AMICARBALIDE] returned an IC50 of 5 nM.
